Source: publication PMC10962275 (Pharmacological research, 2024)
In brackets after ≈: the same amount, converted by molar mass. Like-named read-outs stand apart in the source and are kept apart here.

Experiments:
[1] = biological target: Ref-1 (Homo sapiens, UniProt P27695); experiment: Redox EMSA; assay type: biochemical
[2] = biological target: APE1 (Homo sapiens, UniProt P27695); experiment: Kinetic fluorescence based APE1 endonuclease; assay type: biochemical
Procedure, shortened: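 Recombinant APE1 at 0.07–0.1 nM, tuned before each run for a linear signal, cleaves a double-stranded oligo with a 6-FAM-labelled strand carrying a tetrahydrofuran AP-site mimic and a DABCYL-quenched complement. Read 495/530 over a 5 min kinetic read at 37 °C. A known repair inhibitor serves as reference, also at 20 μM.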

[3] = test system: NFκB; experiment: NFκB-driven luciferase reporter assay, NF90-8 cells; assay type: cell-based; conditions: Homo sapiens, 24 h, read-out: NFκB Luciferase 24 hr EC50±SE (μM)
Procedure, shortened: (§1)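 Pa03C and NF90–8 cells carrying an NFκB-driven GFP-luciferase reporter, checked for induction by TNF-α. Seeded, then treated 24 h later with increasing test compound doses in 5% FBS medium for 24 h. Luciferase measured by One-Glo, with parallel alamarBlue viability. Mean ± SEM, n > 2 biological repeats.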

[4] = test system: NFκB; experiment: NFκB-driven luciferase reporter assay, Pa03C cells; assay type: cell-based; conditions: Homo sapiens, 24 h, read-out: NFκB Luciferase 24 hr EC50 ± SE (μM)
Procedure, shortened: as §1

[5] = test system: HIF1α; experiment: HIF1α-driven luciferase reporter assay, NF90-8 cells, 1% hypoxia; assay type: cell-based; conditions: Homo sapiens, 24 h, read-out: HIF1α Luciferase 24 hr EC50±SE (μM)
Procedure, shortened: (§2)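 Pa03C and NF90–8 cells carrying a HIF1α-driven GFP-luciferase reporter, checked for induction by hypoxia. Seeded, then treated 24 h later with increasing test compound doses in 5% FBS medium for 24 h under 1% hypoxia. Luciferase measured by One-Glo, with parallel alamarBlue viability. Mean ± SEM, n > 2 biological repeats.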

[6] = test system: HIF1α; experiment: HIF1α-driven luciferase reporter assay, Pa03C cells, 1% hypoxia; assay type: cell-based; conditions: Homo sapiens, 24 h, read-out: HIF1α Luciferase 24 hr EC50 ± SE (μM)
Procedure, shortened: as §2

[7] = test system: NFκB; experiment: NFκB luciferase reporter assay; assay type: cell-based, human; conditions: for IC50: Homo sapiens, Pa03C, read-out: NFκB (IC50 mM)
Procedure, shortened: as §1

[8] = test system: NFκB and HIF1α; experiment: Ref-1-regulated transcription factor driven luciferase activity; assay type: cell-based, human; conditions: Pa03C and NF90–8 cells, 24 h
[9] = test system: Pa03C cells; experiment: 3D co-culture spheroid assay, tumor cells; assay type: cell-based; conditions: Homo sapiens; for EC50: read-out: 3D tumor(Pa03C) EC50 (mM); for IC50: read-out: cell killing effect in the 3D spheroid assay
[10] = test system: CAF19 cells; experiment: 3D co-culture spheroid assay, CAFs; assay type: cell-based; conditions: Homo sapiens, Pa03C, read-out: 3D CAF19 EC50 (mM)
Procedure, shortened: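 Pa03C (TdTomato-labelled) and CAF19 (EGFP-labelled) plated together at 1:4 in ultra-low-attachment plates to form spheroids. Treated on days 4, 8 and 12 with rising test compound levels in medium containing 5% serum and 3% growth-factor-reduced Matrigel. Fluorescence intensity read by high-content imaging on days 4, 8, 12 and 14. Mean ± SE, n > 3.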

[11] = Phase 1 metabolic stability, human liver microsomes; assay type: in vitro ADME; conditions: pH 7.4
Procedure, shortened: (§3)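 Test compound (1 μM) dried under nitrogen, then mixed with human or mouse liver S9 or microsomes (20 mg/mL stock) in phosphate buffer pH 7.4 with 5 mM MgCl2. Reaction started with NADPH (4 mM stock), shaken at 400 rpm. Sampled at 0, 5, 10, 20, 40 and 60 min and quenched with ice-cold acetonitrile; analysed by HPLC.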

[12] = Phase 1 metabolic stability, mouse liver microsomes; assay type: in vitro ADME; conditions: pH 7.4
Procedure, shortened: as §3

[13] = Phase 1 metabolic stability, human liver S9; assay type: in vitro ADME; conditions: liver S9, pH 7.4
Procedure, shortened: as §3

[14] = Phase 1 metabolic stability, mouse liver S9; assay type: in vitro ADME; conditions: liver S9, pH 7.4
Procedure, shortened: as §3

[15] = Plasma stability, human plasma; assay type: in vitro ADME
Procedure, shortened: (§4)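 Human or mouse plasma pre-warmed to 37 °C and added to dried test compound (1 μM) held on a 37 °C heat block. Stopped with cold acetonitrile at 0, 5, 10, 20, 40 and 60 min. Processed samples reconstituted in acetonitrile and analysed by HPLC.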

[16] = Plasma stability, mouse plasma; assay type: in vitro ADME
Procedure, shortened: as §4

[17] = Thermodynamic solubility; assay type: physicochemical; conditions: thermodynamic from solid; for solubility thermodynamic at 24 h: 37 °C; for solubility thermodynamic: phosphate buffer, pH 6.8, aqueous buffer
[18] = CaCO2 bidirectional permeability; assay type: in vitro ADME; conditions: human, Caco-2
[19] = In vivo PK in mouse; conditions: plasma; for clearance: iv; for AUC(0-inf) / Cmax / half-life: po, 25 mg/kg
[20] = biological target: T1, Ref-1 (39–318/C138A) (Homo sapiens, UniProt P27695, C138A); experiment: WaterLOGSY NMR; assay type: binding; conditions: 20 μM Ref-1, 200 μM compound
T1 sequence (P27695 39-318 C138A): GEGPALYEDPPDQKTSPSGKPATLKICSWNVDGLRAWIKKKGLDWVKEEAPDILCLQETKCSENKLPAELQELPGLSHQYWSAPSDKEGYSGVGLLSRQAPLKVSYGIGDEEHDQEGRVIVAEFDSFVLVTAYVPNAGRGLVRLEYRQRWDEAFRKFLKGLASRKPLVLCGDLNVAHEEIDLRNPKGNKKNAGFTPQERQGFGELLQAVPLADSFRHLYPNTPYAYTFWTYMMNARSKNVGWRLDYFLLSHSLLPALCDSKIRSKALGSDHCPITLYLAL
Procedure, shortened: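 WaterLOGSY spectra acquired with 1.5 s mixing time, 128 scans, 10 ppm sweep width, 1.58 s acquisition time and 5 s relaxation delay. Data multiplied by an exponential function with 1 Hz line broadening before Fourier transformation.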

[21] = Chemical stability in enabling vehicle PKT; assay type: physicochemical
[22] = test system: NF90–8 cells; experiment: Mitochondrial plate-based assay; assay type: cell-based, human; conditions: APX2051 at 10 μM, APX3330 at 50 μM
Procedure, shortened: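 Biolog S-1 Mitoplates activated with Assay Mix for at least 60 min at 37 °C. NF90–8 cells treated 24 h, then collected, counted, resuspended in kit buffer and plated at 5 × 10^4 cells/well. Read kinetically at 590 nm every 5 min for 4 h at 37 °C. Mean ± SEM, n = 2; 2-way ANOVA.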

[23] = Phase 2 metabolic stability, human liver S9; assay type: in vitro ADME
Procedure, shortened: (§5)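 Test compound (1 μM) dried under nitrogen, then incubated with human or mouse liver S9 in UGT reaction mix, shaken at 400 rpm. Stopped with ice-cold acetonitrile at 0, 5, 10, 20, 40 and 60 min. Temazepam internal standard added, then centrifuged; supernatant dried and reconstituted in acetonitrile for HPLC.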

[24] = Phase 2 metabolic stability, mouse liver S9; assay type: in vitro ADME
Procedure, shortened: as §5

[25] = biological target: T1, Ref-1 (39–318/C138A); conditions: ref [25]; cited from earlier work
[26] = test system: progressing solid tumors; conditions: phase I clinical trial, ref [34]–[36]; cited from earlier work
[27] = preclinical models; cited from earlier work
[28] = test system: NF90–8 and Pa03C cells; experiment: Cell viability; assay type: cell-based, human; conditions: alamar blue, 24 h
[29] = test system: Pa03C cells; experiment: NADP/NADPH assay; assay type: cell-based, human; conditions: 6 h
[30] = FaSSGF, fassgf or other biorelevant

Sequence of APE1 (P27695 whole entry): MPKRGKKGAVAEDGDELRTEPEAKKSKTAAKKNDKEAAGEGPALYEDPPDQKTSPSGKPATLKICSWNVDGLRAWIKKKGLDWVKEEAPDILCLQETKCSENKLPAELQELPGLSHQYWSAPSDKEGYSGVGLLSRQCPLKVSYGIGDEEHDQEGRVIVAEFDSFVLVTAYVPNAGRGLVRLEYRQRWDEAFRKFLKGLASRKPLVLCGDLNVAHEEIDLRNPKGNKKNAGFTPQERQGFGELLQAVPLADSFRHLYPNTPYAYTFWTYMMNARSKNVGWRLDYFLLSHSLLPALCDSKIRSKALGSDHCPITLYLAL
Sequence of Ref-1 (P27695 whole entry): as above

Structure (SMILES) | DNA Repair [2] | EC50 [3] | EC50 [4] | EC50 [5] | EC50 [9] | EC50 [10] | CLint scaled at 1 µM [11] | CLint scaled at 1 µM [12] | CLint scaled at 1 µM [13] | CLint scaled at 1 µM [14] | half-life at 1 µM [15] | half-life at 1 µM [16] | solubility thermodynamic at 24 h [17, 30] | solubility thermodynamic at 24 h ([17]; FaSSIF) | solubility thermodynamic at 24 h ([17]; FeSSIF) | Papp A→B [18] | clearance [19] | AUC(0-inf) [19] | Cmax [19] | half-life [19] | other results
CCC/C(=C\C1=C(OC)C(=O)c2ccccc2C1=O)C(=O)N(CC)CC [APX2009, (E)‐N,N‐diethyl‐2‐[(3‐methoxy‐1,4‐dioxo‐1,4‐dihydronaphthalen‐2-yl)methylidene]pentanamide] | Neg. | 5.1 ± 0.3 µM | 18.8 ± 1.35 µM | 14.3 ± 0.25 µM | 0.0046 mM | 0.0078 mM | 4.3 mL/min/kg | 19.3 mL/min/kg | 2.9 mL/min/kg | 7.9 mL/min/kg | 2.72 h | 0.567 h | 95 µg/mL (≈ 267 µM) | 198 µg/mL (≈ 557 µM) | 558 µg/mL (≈ 1570 µM) | 33.7 ×10⁻⁶ cm/s | 0.683 mL/min | 113 ng·h/mL | 27 ng/mL | 1.8 h | IC50 [1]: < 1 µM; EC50 [6]: 14.5 ± 1.06 µM; IC50 [7]: 0.0051 mM; reduction in both NFκB and HIF1α activity: fold lower doses compared to APX3330 [8]: 2 – 11 fold; IC50 [9]: 4.3 µM; solubility thermodynamic [17]: 94 µg/mL (≈ 264 µM); efflux ratio [18]: 0.75; peaks in waterLOGSY difference spectra [20]: consistent with interactions with Ref-1; chemical stability in PKT vehicle, stressed ([21]; 60 °C for 4 h): formation of significant amount of the hydroquinone (HQ) of APX2053; chemical stability in PKT vehicle ([21]; room temperature after four days): acceptable stability
CCCCCCCCC/C(=C\C1=C(C)C(=O)C(OC)=C(OC)C1=O)C(=O)O [APX3330, reference compound] | Neg. | 33.7 ± 2.81 µM | 54.5 ± 1.97 µM | 55.1 ± 0.44 µM | > 0.02 mM | > 0.02 mM | 31.8 mL/min/kg | 67.4 mL/min/kg | 4.4 mL/min/kg | 14.2 mL/min/kg | 8.48 h | 1.57 h | 1 µg/mL (≈ 2.64 µM) | 671 µg/mL (≈ 1770 µM) | 448 µg/mL (≈ 1180 µM) | 5.2 ×10⁻⁶ cm/s | 0.00833 mL/min | 77900 ng·h/mL | 8820 ng/mL | 3.8 h | EC50 [6]: 60.2 ± 4.13 µM; IC50 [7]: 0.0393 mM; inhibition of mitochondrial function [22]: minimal effects; CLint scaled at 1 µM [23]: 5.6 mL/min/kg; CLint scaled at 1 µM [24]: 21.6 mL/min/kg; solubility thermodynamic [17]: 496 µg/mL (≈ 1310 µM); peaks in waterLOGSY difference spectra [25]: consistent with interactions with Ref-1; response rate [26]: 32%; potency in cell-based proliferation assays [27]: 50 to 75 µM
CCC/C(=C\C1=C(O)C(=O)c2ccccc2C1=O)C(=O)N(CC)CC [APX2053, (E)-N,N-diethyl-2-((3-hydroxy-1,4-dioxo-1,4-dihydronaphthalen-2-yl)methylene)pentanamide] | Slight. Inhib. | – | – | – | 0.0161 mM | 0.0143 mM | 2.3 mL/min/kg | 19 mL/min/kg | 1.9 mL/min/kg | 34.6 mL/min/kg | 0.417 h | 2.2 h | 760 µg/mL (≈ 2230 µM) | 1010 µg/mL (≈ 2960 µM) | 1200 µg/mL (≈ 3510 µM) | 39.7 ×10⁻⁶ cm/s | 0.0217 mL/min | 25400 ng·h/mL | 5700 ng/mL | 2.1 h | NFκB activity ([7]; NF90–8 and Pa03C, any of the doses tested): do not decrease; blocking Ref-1 activated TF activity (for NFκB) ([7]; tested up to 40 μM): ineffective; cell viability of reporter cells [28]: do not decrease the NFκB activity or affect cell viability; NADPH levels (ratio of NADPH/NADPt) [29]: does not show reduced NADPH levels; IC50 [9]: 16 µM; efflux ratio [18]: 1; peaks in waterLOGSY difference spectra [20]: consistent with interactions with Ref-1
CC(=O)Nc1sc2c(c1-c1nc3ccccc3s1)CCN(C(C)C)C2 [ARi3, reference compound] | – | – | – | – | – | – | – | – | – | – | – | – | – | – | – | – | – | – | – | – | decrease of Ref-1 endonuclease activity ([2]; 20 μM, positive control): 63%
